Screening data deposited in PubChem by several laboratories.
Platelet DG rel – inhibitors of platelet dense granule secretion, primary screen, cell-based, MLPCN, human platelets. AID 1663, 2009. human platelet-rich plasma, SFLLRN dense granule ATP release, luminescence. inhibition, %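 (compounds screened at 7.5 µM in platelet-rich plasma)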. hit rate 0.22% among 300,000;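 active means mean replicate score, as percent of positive control, at or above 50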
PPC-1+TRAIL kill – compounds killing PPC-1 cancer cells with TRAIL present, primary screen, TRAIL potentiator project, ATPLite luminescence, uHTS; hit rate 0.41% among 220,000; cell killing (% activity), % at 4 µM or 5 µM; PPC-1 cells + TRAIL, ATPLite viability luminescence;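 active means cell killing above 50% in the first pass at 4 µM, then a duplicate retest at 5 µM averaging 50% or more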;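 further: plate controls were cells with TRAIL plus DMSO for no effect and medium-only wells lacking cells for full effect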
H9c2 TAG inh – inhibitors of triacylglycerol accumulation, primary screen, cell-based, uHTS, fluorescence, H9c2. H9c2 cells, Nile Red lipid (TAG) fluorescence; cells loaded with 200 µM oleic acid. inhibition, % at 12.5 µM. hit rate 0.66% among 230,000. AID 651582, 2012;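 active means pattern-corrected inhibition of lipid staining of at least 50% with the nuclear-stain viability signal not falling by more than 50%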;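 further: 0% = DMSO wells and 100% = triacsin C control wells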
STAT1 inh – STAT1 signaling inhibitors, primary screen, cell-based, HTS, luciferase reporter | NIH 3T3 STAT1-luciferase reporter, IFN-gamma, luminescence | inhibition, % at 5.5 µM | hit rate 0.35% among 200,000 | AID 920, 2007;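 active means inhibition above a set limit, the mean inhibition across all tested compounds plus 3 SD, cut at about 34% in these data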;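 further: 0% = IFN-gamma with DMSO and 100% = IFN-gamma with 300 µM nifuroxazide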
STAT3 inh – IL-6 driven STAT3 reporter inhibitors, primary screen, U3A cells, luciferase, luminescence, MLSCN library; IL-6 STAT3-luciferase reporter; host cell line lacks STAT1; inhibition, % at 5.5 µM; hit rate 0.89% among 190,000; AID 862, 2007;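 active means inhibition above the mean inhibition across all screened compounds plus 3 SD, cut at about 44% in these data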;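 further: 0% = DMSO only wells and 100% = 100 µM nifuroxazide control wells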
Hep lipid drop – inhibitors of hepatocyte lipid droplet formation, primary screen, imaging, high-throughput imaging, BODIPY stain | AML12 mouse hepatocytes, oleate lipid droplets | hit rate 0.4% among 240,000 | inhibition, % at 6.5 µM | AID 1656, 2009;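 active means lipid droplet intensity inhibited by at least 50%, with more than 500 cells counted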
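Assay system: AML12 hepatocytes (mouse) / Also added: 100 µM oleic acid challenge / Times: overnight treatment with compound plus oleate / Detection: high-content imaging of BODIPY-stained droplets and DAPI nuclei / Evaluation: % inhibition of lipid droplet signal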
PPC1 cytotox – cytotoxicity in PPC-1 cells, confirmation, cytotoxicity control for TRAIL apoptosis potentiator project, cell-based, ATP content luminescence; shares compounds with PPC-1+TRAIL kill; PPC-1 viability, ATPlite luminescence, overnight; cytotoxicity, % at 5 µM; AID 1447, 2008; hit rate 50% among 1,200;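 active means reconfirmed compounds whose average cytotoxicity reaches 50% or more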;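 further: 0% = DMSO-treated cells and 100% = wells holding medium but no cells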
Numbers without * were called inactive; x = no result shown. Shown are actives, neighbours in structure and some others; about 1.5% of the full set was active somewhere.

SMILES	Platelet DG rel	PPC-1+TRAIL kill	H9c2 TAG inh	STAT1 inh	STAT3 inh	Hep lipid drop	PPC1 cytotox
O=C(NC(c1ccc(F)cc1)c1ccc2ccccc2n1)C1CCN(Cc2ccc3ccccc3n2)CC1 (stereo unspecified)	x	x	-8	x	x	x	x
CC1(C(=O)NS(=O)(=O)c2ccc(C#N)cc2)CCN1C(=O)c1cccc2ccccc12 (stereo unspecified)	x	x	0	x	x	x	x
COc1cccc2nc3cc(C)c(C)cc3nc12	70*	70*	x	x	x	-3	68*
CCN=C1S/C(=C\c2ccc(N3CCOCC3)cc2C)C(=O)N1CC	-7	-8	-7	-2	0	-5	x
CCN(CC)c1ccc(C(=O)Nc2cccc(F)c2)cc1	5	16	x	-30	35	0	16
CNS(=O)(=O)c1ccc(CNC[C@H]2O[C@@H](n3ccc(N)nc3=O)[C@H](O)[C@@H]2O)cc1	x	x	15	x	x	x	x
CCc1ccc(-c2ccc(SCC(=O)NCC3CCCO3)nn2)cc1 (stereo unspecified)	-1	46	11	-12	11	-4	49
COc1ccc(CN2C[C@@H](CO)O[C@@H](n3cnc4c(N(C)C)ncnc43)C2)cc1	x	x	-1	x	x	x	x
Cc1cccc(/C=C2\CCC(=C3SCCCS3)C2=O)c1	2	78*	3	11	26	x	80*
Cc1cc(-n2[nH]c(C)c(C)c2=O)nc(-c2ccccc2O)n1	2	12	7	2	11	x	8
CCOC(=O)c1ccc(NC(=O)Nc2nncs2)cc1	x	x	27	x	x	x	x
CCCCCC(=O)OCc1ccc(C2=CC(=O)CC(C)(C)C2=O)cc1	x	x	-1	x	x	x	x
Cc1nnc(SCc2cnc(-c3ccc(C(C)C)cc3)s2)n1C	x	91*	x	37*	65*	x	91*
N#C/C(=C\c1cccn1S(=O)(=O)c1ccccc1)S(=O)(=O)c1ccc(F)cc1	x	x	-24	x	x	x	x
Cc1ccccc1N=CC1=C(O)c2ccccc2C1=O	58*	84*	-1	80*	99*	2	82*
COc1ccc(NC(=O)CN2CCN(CC(=O)Nc3cc(OC)cc(OC)c3)CC2)cc1	x	-2	-3	x	x	0	4
COc1cccc(NC(=O)C2CCCN(S(=O)(=O)c3cccc4cccnc34)C2)c1 (stereo unspecified)	23	9	10	4	16	4	x
CN(C(=O)CSc1nnnn1-c1ccc(O)cc1)C1CCCCC1	x	x	-2	x	x	x	x
O=C(Nc1ccc(N2CCN(C(=O)c3ccccc3)CC2)c(Cl)c1)c1ccco1	4	28	3	7	19	2	x
CC(=O)N=c1sc2nc3ccccc3nc2n1N(C(C)=O)C(C)=O	-1	-3	-3	9	2	8	-10
CCN(Cc1nc2cc(OC)c(OC)cc2c(=O)[nH]1)C(=O)c1ccc(S(=O)(=O)N(C)C)cc1	2	13	-36	0	2	-7	x
CCc1nc2c(OCC3CCCCC3)cccn2c1N(C)C(=O)c1ccccc1F	x	x	13	x	x	x	x
CN(C)Cc1csc(NC(=O)Nc2ccccc2Oc2ccccc2)n1	x	x	9	x	x	x	x
N/C(Cc1cccc2ccccc12)=N\OC(=O)c1ccc(Br)o1	x	12	x	11	2	-9	x
O=C(O)C1(C(=O)O)CCC2(CCCCC2)CC1	x	x	-1	x	x	x	x
SMILES	Platelet DG rel	PPC-1+TRAIL kill	H9c2 TAG inh	STAT1 inh	STAT3 inh	Hep lipid drop	PPC1 cytotox
COc1ccc(/C=C/c2cc(C(=O)O)c3ccccc3n2)cc1	22	96*	1	x	x	13	96*
CCCNC(=O)c1cc(C2CCCCN2C(=O)c2ccc(OC)cc2)on1 (stereo unspecified)	x	x	-2	x	x	x	x
COCCN1C(=O)c2ccc(C(=O)NCc3cccnc3)cc2C1=O	11	-1	x	2	6	-13	12
COc1ccc(C(=O)/C(=C/N(C)C)S(=O)(=O)c2ccccc2)cc1	8	-17	5	-4	4	16	-44
CCC(CNc1cc(OC)cc2cccnc12)NC1CCCCC1 (stereo unspecified)	1	-3	x	x	x	-1	-16
CCNC(=O)C1(C)CCCN(C(=O)c2cccc(C)c2C)C1 (stereo unspecified)	x	x	-2	x	x	x	x
Cc1ccc(Nc2nc(N)nc(CCl)n2)c(C)c1	0	92*	80*	x	x	6	92*
Nc1ccc2nc(-c3ccccc3)sc2c1	64*	68*	19	42*	64*	-1	68*
CCNC(=O)N1CCNC(=O)C1CC(=O)OC (stereo unspecified)	1	1	-3	-13	-6	0	9
O=C(Nc1cnc2ccccn2c1=O)c1ccc(Cl)cc1Cl	4	37	10	41*	70*	8	48
COCCNc1nc(Oc2cccc3ccccc23)c2sccc2n1	x	x	-24	x	x	x	x
CC(C)N1CCCC(C)(C(=O)Nc2nc3ccccc3[nH]2)C1 (stereo unspecified)	x	x	11	x	x	x	x
CC(C)N(C)c1ncnc2c1ncn2[C@H]1CN(C2CCCC2)C[C@@H](CO)O1	x	x	7	x	x	x	x
COc1cc(O)oc1C=Nc1ccc(Cl)cc1	-7	10	-15	-1	21	x	x
O=C1c2cccc3cc([N+](=O)[O-])cc(c23)C(=O)N1c1ccccc1O	0	5	8	3	-14	-4	x
COc1ccc(-c2cc3c(nn2)-c2ccccc2C3=O)cc1	55*	89*	-3	62*	92*	x	89*
CC1(C(=O)NS(=O)(=O)C2CC2)CCCN(C(=O)c2cccc(Cl)c2)C1 (stereo unspecified)	x	x	-6	x	x	x	x
O=C(OCC(=O)N1CCCCCC1)c1cc(S(=O)(=O)N2CCOCC2)ccc1F	x	x	4	x	x	x	x
CCCNC(=O)Cn1cccc1C(=O)c1ccccc1	5	8	10	-2	0	x	x
CCCN1CCN(C(=O)c2cc(COc3ccc4ncccc4c3)on2)CC1	-3	8	-7	15	34	-12	x
O=C(Nc1nc(-c2ccccn2)cs1)C12CC3CC(CC(O)(C3)C1)C2	0	45	0	-13	-9	-9	40
COc1cc(OC)cc(C(=O)Nc2ccc(Nc3ccccc3)cc2)c1	-3	x	-7	x	x	x	x
